Laboratory results reported in PMC3361640 (Insect Biochemistry and Molecular Biology, 2012).
Each block holds one molecule with its values, some of them ahead of it.

What was measured:
[1] = tested on: McOr3; test: McOr3 co-expressed with Orco; type: cell-based, Megacyllene caryae; settings: McOr3, odorant at 30 µM applied 20 s
Summary of the method: (§1)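 Defolliculated Xenopus laevis oocytes (collagenase B, 2 h, room temperature) were co-injected with receptor and Orco (McOr1) cRNA and incubated 3–7 d. Two-electrode voltage clamp was run at −70 mV with 3 M KCl electrodes (0.2–2.0 MΩ) in ND96. Pheromone components and isomers, diluted in ND96, were applied at 30 µM for 20 s at 1.6 ml/min. Currents were filtered at 20 Hz and sampled at 100 Hz.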

[2] = tested on: AmOr11; settings: AmOr11, Xenopus assay; ref Wanner et al., 2007; cited from earlier work
[3] = tested on: McOr20; test: McOr20 co-expressed with Orco; type: cell-based, Megacyllene caryae; settings: for Current response of receptor in separate screen: McOr20, odorant at 100 µM, data not shown; for Current response of receptor in screen: McOr20, odorant at 30 µM applied 20 s
[4] = tested on: BmOr 1; settings: ref Nakagawa et al., 2005; cited from earlier work
[5] = tested on: McOr5; test: McOr5 co-expressed with Orco; type: cell-based, Megacyllene caryae; settings: McOr5, odorant at 30 µM applied 20 s
Summary of the method: as §1

[6] = tested on: BmOr3; settings: ref Nakagawa et al., 2005; cited from earlier work
[7] = tested on: Megacyllene caryae adults; settings: adult M. caryae, field; ref Mitchell, 2012; cited from earlier work

Structure (SMILES): CC[C@H](C)CO [(S)-methylbutan-1-ol, (S)-2-methylbutan-1-ol]
- Current response of receptor in screen [1]: responded with high sensitivity

Structure (SMILES): CC(=O)CCCCCC=CC(=O)O [9-oxo-2-decenoic acid]
- EC50 [2]: 280 nM

Structure (SMILES): CCC/C=C\C=C\CCCCCCCCCO [bombykol]
- EC50 [4]: 1500 nM

Structure (SMILES): CCC/C=C\C=C\CCCCCCCCC=O [bombykal]
- EC50 [6]: 260 nM

Structure (SMILES): CC(C)=CCCC(C)=CC=O (mixture of isomers) [Citral, citral]
- Attraction of beetles [7]: attracts males and females in similar numbers

More lines, now with the values ahead:

- Current response of receptor in separate screen [3]: responded
Structure (SMILES): CCC[C@H](O)[C@H](C)O [(2S,3S)-2,3-hexanediol]

- Current response of receptor in screen [3]: sensitive
Structure (SMILES): CCC[C@@H](O)[C@H](C)O [(2S,3R)-2,3-hexanediol]

- Current response of receptor in screen [5]: sensitive
Structure (SMILES): OCCc1ccccc1 [2-phenylethanol]

- Current response of receptor in separate screen [3]: responded
Structure (SMILES): CCC[C@H](O)[C@@H](C)O [(2R,3S)-2,3-hexanediol]

- Current response of receptor in screen [3]: sensitive
Structure (SMILES): CCC[C@@H](O)C(C)=O [(R)-3-hydroxyhexan-2-one]
